Experimental data as given in ChEMBL document CHEMBL1944571, “A bright approach to the immunoproteasome: development of LMP2/β1i-specific imaging probes” (Bioorg Med Chem, 2012).
Active and inactive are the calls of the source. The rule behind the calls is not given here.

Tests used:
[1] = target: T1, Proteasome subunit beta type-9 (Homo sapiens) (UniProt P28065); assay: Binding affinity to LMP2/beta1i in human PC3 cells at 15 uM after 4 hrs by fluorescence microscopy analysis in presence of UK101 treated 1.5 hrs before compound treatment; settings: PC-3
T1 sequence (whole entry): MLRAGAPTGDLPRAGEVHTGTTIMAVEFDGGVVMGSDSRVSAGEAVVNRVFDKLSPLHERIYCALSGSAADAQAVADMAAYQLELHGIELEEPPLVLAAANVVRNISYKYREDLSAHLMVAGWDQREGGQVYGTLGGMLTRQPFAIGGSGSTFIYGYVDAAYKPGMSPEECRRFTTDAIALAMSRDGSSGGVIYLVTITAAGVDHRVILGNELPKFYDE

[2] = target: T1, Proteasome subunit beta type-9 (Homo sapiens); assay: Binding affinity to LMP2/beta1i in human PC3 cells after 4 hrs using typhoon imaging by gel fluorescence assay; assay type: cell-based; settings: PC-3
Summary of the method: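 PC-3 cells were treated with probe or DMSO vehicle for 4 h, with an epoxomicin control. Cells were washed in HBSS and lysed on ice for 1 h in NP-40/Triton X-100 buffer with protease inhibitors. Equal protein was run on 12% SDS-PAGE after denaturing at 100°C, and gels were scanned for fluorescence (λex 635 nm, λem 665 nm).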

[3] = target: T1, Proteasome subunit beta type-9 (Homo sapiens); assay: Binding affinity to LMP2/beta1i in human PC3 cells at 30 uM after 4 hrs by gel-fluorescence assay in presence of UK101 treated 1.5 hrs before compound treatment; assay type: cell-based; settings: PC-3
Summary of the method: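 PC-3 cells were pretreated for 1.5 h with DMSO or 1 μM competitor, then given 30 μM fluorescent probe for a further 4 h. Cells were washed, lysed, resolved by SDS-PAGE, and gels were imaged for in-gel fluorescence (λex 635 nm, λem 665 nm).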

[4] = target: T1, Proteasome subunit beta type-9 (Homo sapiens); assay: Binding affinity to LMP2/beta1i in human PC3 cells at 30 uM after 4 hrs by fluorescence microscopy analysis in presence of UK101-Lys-Cbz treated 1.5 hrs before compound treatment; assay type: cell-based; settings: PC-3
[5] = target: T1, Proteasome subunit beta type-9 (Homo sapiens); assay: Effect on LMP2/beta1i cellular distribution in human PC3 cells after 4 hrs by fluorescence microscopy analysis in presence of UK101 treated 1.5 hrs before compound treatment; assay type: cell-based; settings: PC-3
Summary of the method: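 PC-3 cells were grown on coverslips for 24–48 h, pretreated for 1.5 h with DMSO or 5 μM competitor, then given 15 μM probe for 4 h. Cells were washed, fixed in 4% paraformaldehyde, permeabilized with 0.2% Triton, and blocked. Where indicated, cells were stained with anti-LMP2 antibody, mounted with DAPI, and imaged by fluorescence microscopy, with intensity normalized to control.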

[6] = target: T1, Proteasome subunit beta type-9 (Homo sapiens); assay: Binding affinity to LMP2/beta1i in human PC3 cells at 30 uM after 4 hrs by gel-fluorescence assay in presence of UK101-Lys-Cbz treated 1.5 hrs before compound treatment; assay type: cell-based; settings: PC-3
Summary of the method: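 PC-3 cells were pretreated for 1.5 h with DMSO or 20 μM competitor, then incubated with 30 μM fluorescent probe for a further 4 h. Lysates were resolved by SDS-PAGE, and gels were imaged for in-gel fluorescence (λex 635 nm, λem 665 nm).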

[7] = target: T2, Proteasome subunit beta type-6 (Homo sapiens) (UniProt P28072); assay: Binding affinity to LMPY/beta1 in human PC3 cells at 10 to 20 uM after 1.5 hrs by Western blotting; assay type: cell-based; settings: PC-3
T2 sequence (whole entry): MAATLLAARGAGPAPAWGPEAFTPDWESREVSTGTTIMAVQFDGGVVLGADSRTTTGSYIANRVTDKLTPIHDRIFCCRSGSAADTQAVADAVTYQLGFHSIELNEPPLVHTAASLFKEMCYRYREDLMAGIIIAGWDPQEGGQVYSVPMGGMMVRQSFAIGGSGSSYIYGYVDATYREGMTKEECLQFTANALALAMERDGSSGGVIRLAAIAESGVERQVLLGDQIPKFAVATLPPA
Summary of the method: (§1)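 EL4 or PC-3 cells were exposed for 1.5 h to compound, DMSO vehicle, or 1 μM epoxomicin as positive control. Cells were washed in HBSS, lysed on ice for 1 h in non-denaturing NP-40/Triton buffer, and equal protein was resolved on 12% SDS-PAGE and blotted to PVDF. Blots were probed with subunit-specific antibodies and read by ECL. An upward band shift versus DMSO was scored as covalent modification.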

[8] = target: T1, Proteasome subunit beta type-9 (Homo sapiens); assay: Binding affinity to LMP2/beta1i in human PC3 cells at 10 to 80 uM after 1.5 hrs by Western blotting; assay type: cell-based; settings: PC-3
Summary of the method: as §1

[9] = target: T3, Proteasome subunit beta type-9 (Mus musculus) (UniProt P28076); assay: Binding affinity to LMP2/beta1i in mouse EL4 cells at 10 uM after 1.5 hrs by Western blotting; assay type: cell-based
T3 sequence (whole entry): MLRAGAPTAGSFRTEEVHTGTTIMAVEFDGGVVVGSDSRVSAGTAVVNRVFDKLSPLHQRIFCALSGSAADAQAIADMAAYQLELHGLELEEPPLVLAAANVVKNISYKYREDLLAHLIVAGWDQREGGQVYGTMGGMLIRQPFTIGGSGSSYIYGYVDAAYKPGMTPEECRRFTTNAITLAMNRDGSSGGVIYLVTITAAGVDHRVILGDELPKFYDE
Summary of the method: as §1

[10] = target: T4, Proteasome Macropain subunit MB1 (Homo sapiens) (UniProt P28074); assay: Binding affinity to LMPX/[…] in human PC3 cells at 10 to 20 uM after 1.5 hrs by Western blotting; assay type: cell-based; settings: PC-3
T4 sequence (whole entry): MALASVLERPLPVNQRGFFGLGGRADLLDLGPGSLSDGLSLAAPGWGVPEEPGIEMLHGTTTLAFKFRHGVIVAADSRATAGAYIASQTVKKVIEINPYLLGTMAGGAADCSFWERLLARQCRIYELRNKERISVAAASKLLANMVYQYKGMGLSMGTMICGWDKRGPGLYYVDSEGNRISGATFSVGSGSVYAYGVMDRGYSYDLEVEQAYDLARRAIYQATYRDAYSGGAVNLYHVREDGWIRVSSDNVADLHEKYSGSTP
Summary of the method: as §1

[11] = target: T5, Proteasome subunit beta type-8 (Mus musculus) (UniProt P28063); assay: Binding affinity to LMP7/beta5i in mouse EL4 cells at 10 uM after 1.5 hrs by Western blotting; assay type: cell-based
T5 sequence (whole entry): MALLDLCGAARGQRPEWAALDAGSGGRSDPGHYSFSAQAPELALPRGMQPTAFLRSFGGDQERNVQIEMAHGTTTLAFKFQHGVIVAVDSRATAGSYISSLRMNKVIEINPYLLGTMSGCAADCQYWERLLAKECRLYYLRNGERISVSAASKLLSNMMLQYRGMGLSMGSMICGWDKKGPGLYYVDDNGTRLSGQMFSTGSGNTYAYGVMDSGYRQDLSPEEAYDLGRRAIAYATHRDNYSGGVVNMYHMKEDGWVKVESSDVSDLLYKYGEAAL
Summary of the method: as §1

[12] = target: T6, Proteasome subunit beta type-8 (Homo sapiens) (UniProt P28062); assay: Binding affinity to LMP7/beta5i in human PC3 cells at 10 to 20 uM after 1.5 hrs by Western blotting; assay type: cell-based; settings: PC-3
T6 sequence (whole entry): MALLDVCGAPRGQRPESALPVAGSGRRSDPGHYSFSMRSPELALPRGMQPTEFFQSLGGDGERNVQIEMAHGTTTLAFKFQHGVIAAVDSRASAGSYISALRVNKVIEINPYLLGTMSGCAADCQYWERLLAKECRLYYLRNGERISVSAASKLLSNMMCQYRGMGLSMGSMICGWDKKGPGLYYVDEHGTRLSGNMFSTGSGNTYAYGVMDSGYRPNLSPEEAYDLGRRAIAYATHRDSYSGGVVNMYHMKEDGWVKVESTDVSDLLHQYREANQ
Summary of the method: as §1

[13] = target: T3, Proteasome subunit beta type-9 (Mus musculus); assay: Binding affinity to LMP2/beta1i in mouse EL4 cells at 1 uM after 1.5 hrs by Western blotting; assay type: cell-based
Summary of the method: as §1

[14] = target: T3, Proteasome subunit beta type-9 (Mus musculus); assay: Binding affinity to LMP2/beta1i in mouse EL4 cells at 5 uM after 1.5 hrs by Western blotting; assay type: cell-based
Summary of the method: as §1

[15] = target: T7, Proteasome subunit beta type-5 (Mus musculus) (UniProt O55234); assay: Binding affinity to LMPX/[…] in mouse EL4 cells at 10 uM after 1.5 hrs by Western blotting; assay type: cell-based
T7 sequence (whole entry): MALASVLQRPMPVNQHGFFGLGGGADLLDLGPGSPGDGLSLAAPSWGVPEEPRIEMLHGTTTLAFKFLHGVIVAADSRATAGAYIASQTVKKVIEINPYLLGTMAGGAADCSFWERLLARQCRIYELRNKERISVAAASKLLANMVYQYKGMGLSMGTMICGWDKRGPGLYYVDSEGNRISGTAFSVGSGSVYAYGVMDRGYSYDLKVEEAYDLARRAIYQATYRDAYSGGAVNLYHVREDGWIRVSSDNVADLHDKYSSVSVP
Summary of the method: as §1

[16] = target: T8, Proteasome subunit beta type-6 (Mus musculus) (UniProt Q60692); assay: Binding affinity to LMPY/beta1 in mouse EL4 cells at 10 uM after 1.5 hrs by Western blotting; assay type: cell-based
T8 sequence (whole entry): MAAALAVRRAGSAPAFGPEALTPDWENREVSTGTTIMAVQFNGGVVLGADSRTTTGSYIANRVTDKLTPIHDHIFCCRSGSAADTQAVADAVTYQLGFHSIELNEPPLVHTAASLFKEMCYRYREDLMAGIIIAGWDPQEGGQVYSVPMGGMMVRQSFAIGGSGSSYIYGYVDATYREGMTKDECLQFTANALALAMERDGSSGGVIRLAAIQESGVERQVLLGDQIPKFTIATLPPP
Summary of the method: as §1

Row | SMILES | Activity [1] | Activity [2] | Activity [3] | Activity [4] | Activity [5] | Activity [6] | Activity [7] | Activity [8] | Activity [9] | Activity [10] | Activity [11] | Activity [12] | Activity [13] | Activity [14] | Activity [15] | Activity [16]
1 | CCCCCCC(=O)N[C@@H](CCCCNC(=O)CCCCCNC(=O)COc1ccc(/C=C/c2ccc3n2[B-](F)(F)[N+]2=C(c4ccc[nH]4)C=CC2=C3)cc1)C(=O)N[C@@H](CC(C)C)C(=O)[C@@]1(CO[Si](C)(C)C(C)(C)C)CO1 | inactive | Active | inactive | inactive | inactive | inactive |  |  |  |  |  |  |  |  |  | 
2 | CCCCCCC(=O)N[C@@H](CCCCNC(=O)OCc1ccccc1)C(=O)N[C@@H](CC(C)C)C(=O)[C@@]1(CO[Si](C)(C)C(C)(C)C)CO1 |  |  |  |  |  |  | inactive | Active | Active | inactive | inactive | inactive | inactive | Active | inactive | inactive
